{
  "source": "ChEMBL document CHEMBL5303300",
  "about": "“EUbOPEN Chemogenomics Library - Multiplex” (2023)",
  "format_in_all_cases": "toxicity, cell-based",
  "key": {"[1]": {"system": "HEK-293T", "experiment": "Multiplex assay against HEK293T", "conditions": "human, number of replicates 2", "procedure,_shortened": "(§1)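 Cells stained live at seeding with Hoechst33342, BioTracker Green Microtubule Cytoskeleton Dye, MitoTracker Red and Annexin V Alexa Fluor 680 were imaged on a CQ1 microscope at 37°C and 5% CO2 after compound addition. Their classification by CellPathfinder machine-learning gating ran from Hoechst high-intensity objects versus normal cells, to healthy, pyknosed or fragmented nuclei among normal cells, to mitotic or apoptotic among pyknosed cells. Tubulin, mitochondrial-mass and membrane-permeability phenotypes are per cents of healthy-nucleus cells.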"}, "[2]": {"system": "U2OS", "experiment": "Multiplex assay against U2OS", "conditions": "human, number of replicates 2", "procedure,_shortened": "as §1"}, "[3]": {"system": "Fibroblast", "experiment": "Multiplex assay against human fibroblast", "conditions": "number of replicates 2", "procedure,_shortened": "as §1"}, "[4]": {"conditions": "12 h, 1 µM, compound concentration 1 uM"}, "[5]": {"conditions": "12 h, 10 µM, compound concentration 10 uM"}, "[6]": {"conditions": "24 h, 1 µM, compound concentration 1 uM"}, "[7]": {"conditions": "24 h, 10 µM, compound concentration 10 uM"}, "[8]": {"conditions": "48 h, 1 µM, compound concentration 1 uM"}, "[9]": {"conditions": "48 h, 10 µM, compound concentration 10 uM"}},
  "note": "Values joined by “and” are separate entries in the source; they are usually repeats but may differ in a detail not shown here. Equal values may be shown once.",
  "data": [
    {"smiles": "CS(=O)(=O)c1ccc(C(=O)Nc2cccc(COc3ccc(Br)cc3CN[C@H]3CCC[C@@H]3O)c2)c(Cl)c1.O=CO", "values": [
      {"measurement": "Population Apoptotic (%)", "setting": "[1]; [4]", "result": "63% and 58%"},
      {"measurement": "Population Healthy Nuclei (%)", "setting": "[1]; [4]", "result": "76% and 80%"},
      {"measurement": "Population Mitotic Cells (%)", "setting": "[1]; [4]", "result": "36% and 41%"},
      {"measurement": "Population Normal (%)", "setting": "[1]; [4]", "result": "91% and 92%"},
      {"measurement": "Total Cell Count", "setting": "[1]; [4]", "result": "550 and 522"},
      {"measurement": "Population Apoptotic (%)", "setting": "[1]; [5]", "result": "66% and 59%"},
      {"measurement": "Population Healthy Nuclei (%)", "setting": "[1]; [5]", "result": "84% and 88%"},
      {"measurement": "Population Mitotic Cells (%)", "setting": "[1]; [5]", "result": "33% and 40%"},
      {"measurement": "Population Normal (%)", "setting": "[1]; [5]", "result": "91% and 90%"},
      {"measurement": "Total Cell Count", "setting": "[1]; [5]", "result": "631 and 603"},
      {"measurement": "Population Apoptotic (%)", "setting": "[1]; [6]", "result": "55% and 58%"},
      {"measurement": "Population Healthy Nuclei (%)", "setting": "[1]; [6]", "result": "80% and 83%"},
      {"measurement": "Population Mitotic Cells (%)", "setting": "[1]; [6]", "result": "44% and 41%"},
      {"measurement": "Population Normal (%)", "setting": "[1]; [6]", "result": 90, "unit": "%"},
      {"measurement": "Total Cell Count", "setting": "[1]; [6]", "result": "792 and 800"},
      {"measurement": "Population Apoptotic (%)", "setting": "[1]; [7]", "result": "60% and 67%"},
      {"measurement": "Population Healthy Nuclei (%)", "setting": "[1]; [7]", "result": "85% and 79%"},
      {"measurement": "Population Mitotic Cells (%)", "setting": "[1]; [7]", "result": "39% and 32%"},
      {"measurement": "Population Normal (%)", "setting": "[1]; [7]", "result": "91% and 87%"},
      {"measurement": "Total Cell Count", "setting": "[1]; [7]", "result": "623 and 546"},
      {"measurement": "Population Apoptotic (%)", "setting": "[1]; [8]", "result": "20% and 29%"},
      {"measurement": "Population Healthy Nuclei (%)", "setting": "[1]; [8]", "result": "86% and 87%"},
      {"measurement": "Population Mitotic Cells (%)", "setting": "[1]; [8]", "result": "79% and 70%"},
      {"measurement": "Population Normal (%)", "setting": "[1]; [8]", "result": "91% and 92%"},
      {"measurement": "Total Cell Count", "setting": "[1]; [8]", "result": "1777 and 1587"},
      {"measurement": "Population Apoptotic (%)", "setting": "[1]; [9]", "result": "60% and 78%"},
      {"measurement": "Population Healthy Nuclei (%)", "setting": "[1]; [9]", "result": "86% and 80%"},
      {"measurement": "Population Mitotic Cells (%)", "setting": "[1]; [9]", "result": "40% and 21%"},
      {"measurement": "Population Normal (%)", "setting": "[1]; [9]", "result": "89% and 90%"},
      {"measurement": "Total Cell Count", "setting": "[1]; [9]", "result": "671 and 634"},
      {"measurement": "Population Apoptotic (%)", "setting": "[2]; [4]", "result": "50% and 70%"},
      {"measurement": "Population Healthy Nuclei (%)", "setting": "[2]; [4]", "result": "78% and 79%"},
      {"measurement": "Population Hoechst High Intensity Objects (%)", "setting": "[2]; [4]", "result": 0, "unit": "%"},
      {"measurement": "Population Normal (%)", "setting": "[2]; [4]", "result": 100, "unit": "%"},
      {"measurement": "Population Apoptotic (%)", "setting": "[2]; [5]", "result": "59% and 100%"},
      {"measurement": "Population Healthy Nuclei (%)", "setting": "[2]; [5]", "result": "70% and 80%"},
      {"measurement": "Population Hoechst High Intensity Objects (%)", "setting": "[2]; [5]", "result": 0, "unit": "%"},
      {"measurement": "Population Normal (%)", "setting": "[2]; [5]", "result": "99% and 100%"},
      {"measurement": "Population Apoptotic (%)", "setting": "[2]; [6]", "result": "87% and 73%"},
      {"measurement": "Population Healthy Nuclei (%)", "setting": "[2]; [6]", "result": "71% and 82%"},
      {"measurement": "Population Hoechst High Intensity Objects (%)", "setting": "[2]; [6]", "result": 0, "unit": "%"},
      {"measurement": "Population Normal (%)", "setting": "[2]; [6]", "result": 100, "unit": "%"},
      {"measurement": "Population Apoptotic (%)", "setting": "[2]; [7]", "result": "88% and 79%"},
      {"measurement": "Population Healthy Nuclei (%)", "setting": "[2]; [7]", "result": "47% and 63%"},
      {"measurement": "Population Hoechst High Intensity Objects (%)", "setting": "[2]; [7]", "result": 0, "unit": "%"},
      {"measurement": "Population Normal (%)", "setting": "[2]; [7]", "result": "100% and 99%"},
      {"measurement": "Population Apoptotic (%)", "setting": "[2]; [8]", "result": "44% and 86%"},
      {"measurement": "Population Healthy Nuclei (%)", "setting": "[2]; [8]", "result": "80% and 83%"},
      {"measurement": "Population Hoechst High Intensity Objects (%)", "setting": "[2]; [8]", "result": 0, "unit": "%"},
      {"measurement": "Population Normal (%)", "setting": "[2]; [8]", "result": 100, "unit": "%"},
      {"measurement": "Population Apoptotic (%)", "setting": "[2]; [9]", "result": 92, "unit": "%"},
      {"measurement": "Population Healthy Nuclei (%)", "setting": "[2]; [9]", "result": "50% and 57%"},
      {"measurement": "Population Hoechst High Intensity Objects (%)", "setting": "[2]; [9]", "result": "1% and 0%"},
      {"measurement": "Population Normal (%)", "setting": "[2]; [9]", "result": "98% and 100%"},
      {"measurement": "Population Apoptotic (%)", "setting": "[3]; [4]", "result": "24% and 46%"},
      {"measurement": "Population Healthy Nuclei (%)", "setting": "[3]; [4]", "result": "71% and 64%"},
      {"measurement": "Population Hoechst High Intensity Objects (%)", "setting": "[3]; [4]", "result": 0, "unit": "%"},
      {"measurement": "Population Mitotic Cells (%)", "setting": "[3]; [4]", "result": "75% and 53%"},
      {"measurement": "Population Normal (%)", "setting": "[3]; [4]", "result": "99% and 100%"},
      {"measurement": "Population Pyknosed Nuclei (%)", "setting": "[3]; [4]", "result": 20, "unit": "%"},
      {"measurement": "Total Cell Count", "setting": "[3]; [4]", "result": "223 and 167"},
      {"measurement": "Population Apoptotic (%)", "setting": "[3]; [5]", "result": "52% and 50%"},
      {"measurement": "Population Healthy Nuclei (%)", "setting": "[3]; [5]", "result": "43% and 57%"},
      {"measurement": "Population Hoechst High Intensity Objects (%)", "setting": "[3]; [5]", "result": "1% and 0%"},
      {"measurement": "Population Mitotic Cells (%)", "setting": "[3]; [5]", "result": "47% and 50%"},
      {"measurement": "Population Normal (%)", "setting": "[3]; [5]", "result": "98% and 99%"},
      {"measurement": "Population Pyknosed Nuclei (%)", "setting": "[3]; [5]", "result": 42, "unit": "%"},
      {"measurement": "Total Cell Count", "setting": "[3]; [5]", "result": "187 and 221"},
      {"measurement": "Population Apoptotic (%)", "setting": "[3]; [6]", "result": "44% and 73%"},
      {"measurement": "Population Healthy Nuclei (%)", "setting": "[3]; [6]", "result": "68% and 59%"},
      {"measurement": "Population Hoechst High Intensity Objects (%)", "setting": "[3]; [6]", "result": 0, "unit": "%"},
      {"measurement": "Population Normal (%)", "setting": "[3]; [6]", "result": 100, "unit": "%"},
      {"measurement": "Total Cell Count", "setting": "[3]; [6]", "result": "219 and 171"},
      {"measurement": "Population Apoptotic (%)", "setting": "[3]; [7]", "result": "62% and 72%"},
      {"measurement": "Population Healthy Nuclei (%)", "setting": "[3]; [7]", "result": "58% and 51%"},
      {"measurement": "Population Hoechst High Intensity Objects (%)", "setting": "[3]; [7]", "result": 0, "unit": "%"},
      {"measurement": "Population Mitotic Cells (%)", "setting": "[3]; [7]", "result": "37% and 27%"},
      {"measurement": "Population Normal (%)", "setting": "[3]; [7]", "result": "99% and 97%"},
      {"measurement": "Population Pyknosed Nuclei (%)", "setting": "[3]; [7]", "result": 32, "unit": "%"},
      {"measurement": "Total Cell Count", "setting": "[3]; [7]", "result": "202 and 182"},
      {"measurement": "Population Apoptotic (%)", "setting": "[3]; [8]", "result": "75% and 70%"},
      {"measurement": "Population Healthy Nuclei (%)", "setting": "[3]; [8]", "result": "70% and 68%"},
      {"measurement": "Population Hoechst High Intensity Objects (%)", "setting": "[3]; [8]", "result": 0, "unit": "%"},
      {"measurement": "Population Mitotic Cells (%)", "setting": "[3]; [8]", "result": "24% and 29%"},
      {"measurement": "Population Normal (%)", "setting": "[3]; [8]", "result": "99% and 100%"},
      {"measurement": "Population Pyknosed Nuclei (%)", "setting": "[3]; [8]", "result": 20, "unit": "%"},
      {"measurement": "Total Cell Count", "setting": "[3]; [8]", "result": "218 and 154"},
      {"measurement": "Population Apoptotic (%)", "setting": "[3]; [9]", "result": "87% and 86%"},
      {"measurement": "Population Healthy Nuclei (%)", "setting": "[3]; [9]", "result": "71% and 55%"},
      {"measurement": "Population Hoechst High Intensity Objects (%)", "setting": "[3]; [9]", "result": "0% and 1%"},
      {"measurement": "Population Normal (%)", "setting": "[3]; [9]", "result": "99% and 98%"},
      {"measurement": "Population Pyknosed Nuclei (%)", "setting": "[3]; [9]", "result": 20, "unit": "%"},
      {"measurement": "Total Cell Count", "setting": "[3]; [9]", "result": "197 and 190"}
    ]}
  ]
}
